Bounds are passed on as bounds.

Sequence of Integrin alpha-IIb/beta-3 (P05106 27-788 limits assumed): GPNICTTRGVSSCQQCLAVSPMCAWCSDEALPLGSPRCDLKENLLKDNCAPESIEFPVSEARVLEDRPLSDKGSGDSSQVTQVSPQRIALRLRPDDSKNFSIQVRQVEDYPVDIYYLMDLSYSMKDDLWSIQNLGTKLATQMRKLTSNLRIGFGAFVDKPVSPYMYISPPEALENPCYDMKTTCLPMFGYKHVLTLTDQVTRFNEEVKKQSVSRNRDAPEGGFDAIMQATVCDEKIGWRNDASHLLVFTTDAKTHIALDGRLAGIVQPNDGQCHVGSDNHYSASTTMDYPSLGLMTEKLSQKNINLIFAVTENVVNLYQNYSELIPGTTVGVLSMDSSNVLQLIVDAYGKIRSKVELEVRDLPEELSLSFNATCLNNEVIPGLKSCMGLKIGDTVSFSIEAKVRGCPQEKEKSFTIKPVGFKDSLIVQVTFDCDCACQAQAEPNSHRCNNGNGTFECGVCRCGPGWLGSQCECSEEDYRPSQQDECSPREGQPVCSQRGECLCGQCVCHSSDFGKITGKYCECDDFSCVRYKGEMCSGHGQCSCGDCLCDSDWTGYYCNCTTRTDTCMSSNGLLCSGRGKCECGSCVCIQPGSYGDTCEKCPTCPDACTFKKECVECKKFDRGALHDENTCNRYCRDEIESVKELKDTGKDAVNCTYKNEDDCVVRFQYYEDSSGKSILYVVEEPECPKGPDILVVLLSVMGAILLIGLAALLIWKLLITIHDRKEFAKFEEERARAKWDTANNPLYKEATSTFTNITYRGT
Sequence of Integrin alpha-IIb/beta-3 (P08514 32-887 limits assumed): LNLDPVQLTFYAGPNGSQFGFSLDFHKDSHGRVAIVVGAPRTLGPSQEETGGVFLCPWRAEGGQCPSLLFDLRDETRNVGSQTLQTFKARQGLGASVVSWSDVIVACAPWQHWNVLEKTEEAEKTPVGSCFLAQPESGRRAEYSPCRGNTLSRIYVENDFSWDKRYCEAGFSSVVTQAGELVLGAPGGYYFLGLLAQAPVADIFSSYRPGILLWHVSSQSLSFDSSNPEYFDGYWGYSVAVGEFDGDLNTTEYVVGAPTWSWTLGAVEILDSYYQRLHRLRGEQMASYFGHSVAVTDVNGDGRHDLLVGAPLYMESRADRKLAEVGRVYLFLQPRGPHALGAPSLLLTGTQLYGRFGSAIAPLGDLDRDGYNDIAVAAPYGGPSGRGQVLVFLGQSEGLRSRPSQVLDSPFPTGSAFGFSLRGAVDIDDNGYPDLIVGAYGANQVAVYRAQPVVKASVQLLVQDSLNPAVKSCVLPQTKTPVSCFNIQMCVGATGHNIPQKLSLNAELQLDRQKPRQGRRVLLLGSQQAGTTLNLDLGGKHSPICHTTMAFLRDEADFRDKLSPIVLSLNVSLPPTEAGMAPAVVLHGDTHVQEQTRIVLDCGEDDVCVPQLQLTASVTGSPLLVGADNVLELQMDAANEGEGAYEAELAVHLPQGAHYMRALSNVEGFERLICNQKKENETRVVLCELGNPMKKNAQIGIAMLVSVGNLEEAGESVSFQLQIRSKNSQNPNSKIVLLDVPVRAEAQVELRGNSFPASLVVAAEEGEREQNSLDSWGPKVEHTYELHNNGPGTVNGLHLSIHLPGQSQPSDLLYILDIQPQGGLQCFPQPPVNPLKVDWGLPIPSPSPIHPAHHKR
Sequence of Integrin alpha-IIb/beta-3 (P08514 891-1039 limits assumed): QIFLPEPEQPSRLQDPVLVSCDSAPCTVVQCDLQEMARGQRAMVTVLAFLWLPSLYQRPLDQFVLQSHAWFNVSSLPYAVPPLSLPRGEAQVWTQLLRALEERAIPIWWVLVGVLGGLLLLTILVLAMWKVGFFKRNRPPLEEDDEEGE

The first test addresses Integrin alpha-IIb/beta-3 (Homo sapiens, UniProt P05106+P08514). Description: Inhibition of aggregation of human gel-purified platelets (GPIIbIIIa GPP). In kind it is functional. In a few lines: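 Human platelets from healthy-volunteer platelet-rich plasma were gel-purified on sepharose and used at 2×10^8 platelets/mL with 1 mM CaCl2 and 1 mg/mL fibrinogen. Aggregation was measured with or without compound at several concentrations and IC50 calculated. Values are single determinations.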
For orientation: IC50 means the point on the concentration scale where inhibition reaches its midpoint. Read a low IC50 as inhibition by little substance. Regarding `Cc1cc(C)c(S(=O)(=O)N[C@@H](CNC(=O)C2=NOC(CCCC(=O)Nc3ncc[nH]3)C2)C(=O)O)c(C)c1` (some centres undefined), half-maximal inhibition (IC50) required 61000 nM.

The target of a further test is T1, Integrin alpha-V/beta-3 (Homo sapiens, UniProt P05106+P06756). Description: Inhibition of Vitronectin receptor (alpha V beta 3) binding. In kind it is protein-complex assay.
T1 sequence (P05106 27-788 limits assumed): as the sequence (P05106 27-788 limits assumed) above
T1 sequence (P06756 31-889 limits assumed): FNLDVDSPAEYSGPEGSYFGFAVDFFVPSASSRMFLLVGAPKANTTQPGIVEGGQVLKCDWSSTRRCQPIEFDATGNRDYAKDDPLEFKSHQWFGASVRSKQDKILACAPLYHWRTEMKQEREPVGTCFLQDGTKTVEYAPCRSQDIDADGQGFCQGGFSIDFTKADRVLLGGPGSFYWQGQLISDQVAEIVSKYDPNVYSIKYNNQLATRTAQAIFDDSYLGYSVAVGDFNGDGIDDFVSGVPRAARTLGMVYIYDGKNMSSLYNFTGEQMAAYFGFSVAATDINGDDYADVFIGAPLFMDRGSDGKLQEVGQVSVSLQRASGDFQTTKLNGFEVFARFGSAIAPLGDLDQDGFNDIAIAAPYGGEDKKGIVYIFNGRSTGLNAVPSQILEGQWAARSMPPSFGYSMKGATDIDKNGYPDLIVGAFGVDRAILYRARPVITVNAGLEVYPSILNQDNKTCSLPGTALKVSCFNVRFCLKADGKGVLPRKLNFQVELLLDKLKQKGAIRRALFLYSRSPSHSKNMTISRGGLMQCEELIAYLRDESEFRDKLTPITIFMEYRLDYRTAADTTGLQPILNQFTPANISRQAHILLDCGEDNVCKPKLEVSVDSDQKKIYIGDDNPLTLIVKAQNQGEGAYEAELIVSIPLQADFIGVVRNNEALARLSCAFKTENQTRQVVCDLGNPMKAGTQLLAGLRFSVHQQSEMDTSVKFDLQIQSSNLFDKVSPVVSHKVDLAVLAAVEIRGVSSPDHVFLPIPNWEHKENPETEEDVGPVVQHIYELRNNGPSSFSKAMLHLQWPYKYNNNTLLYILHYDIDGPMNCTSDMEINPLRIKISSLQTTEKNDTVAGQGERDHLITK
T1 sequence (P06756 891-1048 limits assumed): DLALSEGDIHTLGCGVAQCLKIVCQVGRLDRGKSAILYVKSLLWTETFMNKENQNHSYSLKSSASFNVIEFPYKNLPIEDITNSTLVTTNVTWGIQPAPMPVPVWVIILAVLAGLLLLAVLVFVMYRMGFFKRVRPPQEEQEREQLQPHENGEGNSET
In the case of `O=C(N[C@@H](CNC(=O)c1cccc2c1cnn2CCCNC1=NCCN1)C(=O)O)OCc1ccccc1`, the IC50 amounted to 7.3 nM.

As for `O=C(N[C@H](CNC(=O)c1ccc2cnn(CCCNC3=NCCN3)c2c1)C(=O)O)OCc1ccccc1`, the IC50 came to 1500 nM.

For `O=C(N[C@@H](CNC(=O)c1ccc2c(cnn2CCCNC2=NCCN2)c1)C(=O)O)OCc1ccccc1`, the concentration for half-maximal inhibition (IC50) was 3.8 nM.

`O=C(N[C@@H](CNC(=O)c1ccc2c(cnn2CCCCNC2=NCCN2)c1)C(=O)O)OCc1ccccc1`: the 50% inhibitory concentration (IC50) was determined as 250 nM.

The compound `O=C(N[C@H](CNC(=O)c1ccc2cn(CCCNC3=NCCN3)nc2c1)C(=O)O)OCc1ccccc1` displayed an IC50 of 25 nM.

`O=C(N[C@@H](CNC(=O)c1ccc2c(cnn2CCNC2=NCCN2)c1)C(=O)O)OCc1ccccc1` came in with an IC50 of 51 nM.

As for `Cc1cc(C)c(S(=O)(=O)N[C@@H](CNC(=O)c2cccc3c2cnn3CCCNc2ncc[nH]2)C(=O)O)c(C)c1`, the IC50 is under 0.1 nM.

As for `O=C(N[C@@H](CNC(=O)c1ccc2nn(CCCNC3=NCCN3)cc2c1)C(=O)O)OCc1ccccc1`, the IC50 was found to be 55 nM.

A further test has as its target T1, Integrin alpha-V/beta-3. In words: Inhibitory activity against beta-3-transfected 293 cells using alpha-V beta-3 antagonism assay. In kind it is functional, cell-based, HEK293. Put shortly: (§1)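 Fibrinogen-coated plates were blocked with BSA in PBS. HEK293 cells expressing human β3 subunit were preincubated 15 min at 37 °C with or without compound, then allowed to adhere for 60 min. Nonadherent cells were washed off with PBS, adherent cells lysed, and β-galactosidase activity read. IC50 was derived from standard curves and reported ± SEM.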
In the case of `Cc1cc(C)c(S(=O)(=O)N[C@@H](CNC(=O)c2ccc3c(cnn3CCCNc3ccccn3)c2)C(=O)O)c(C)c1`, the IC50 amounted to 48 nM.

In turn, `CC(C)CNS(=O)(=O)N[C@@H](CNC(=O)c1ccc2c(cnn2CCCNc2ccccn2)c1)C(=O)O` had an IC50 of over 1000 nM.

`CC(C)(C)c1ccc(S(=O)(=O)N[C@@H](CNC(=O)c2ccc3c(cnn3CCCNc3ncc[nH]3)c2)C(=O)O)cc1` gave an IC50 of 120 nM.

Compound `O=C(N[C@@H](CNC(=O)c1ccc2c(cnn2CCCNc2ccccn2)c1)C(=O)O)OCc1ccccc1` returned a 50% inhibitory concentration (IC50) of 300 nM.

As to `O=C(NC[C@H](NS(=O)(=O)c1ccc(Cl)cc1)C(=O)O)c1ccc2c(cnn2CCCNc2ncc[nH]2)c1`, the IC50 came out at 10 nM.

Regarding `Cc1cc(C)c(S(=O)(=O)N[C@@H](CC(=O)Nc2ccc3c(cnn3CCCNc3ccccn3)c2)C(=O)O)c(C)c1`, the IC50 is 840 nM.

For `O=C(NC[C@H](NS(=O)(=O)c1ccc(Cl)c(Cl)c1)C(=O)O)c1ccc2c(cnn2CCCNc2ncc[nH]2)c1`, inhibition was half-maximal at 10 nM (IC50).

In turn, `Cc1cc(C)c(S(=O)(=O)N[C@@H](CN(C)C(=O)c2ccc3c(cnn3CCCNc3ccccn3)c2)C(=O)O)c(C)c1` registered an IC50 of over 1000 nM.

As to `Cc1cc(C)c(S(=O)(=O)N[C@H](CNC(=O)c2ccc3c(cnn3CCCNc3ncc[nH]3)c2)C(=O)O)c(C)c1`, the IC50 was determined as 290 nM.

`O=C(CCc1ccccc1)N[C@@H](CNC(=O)c1ccc2c(cnn2CCCNc2ccccn2)c1)C(=O)O`: the half-maximal inhibitory concentration (IC50) was over 1000 nM.

With `CCCCS(=O)(=O)N[C@@H](CNC(=O)c1ccc2c(cnn2CCCNc2ccccn2)c1)C(=O)O`, the midpoint of inhibition, the IC50, lay at 360 nM.

`O=C(NC[C@H](NS(=O)(=O)Cc1ccccc1)C(=O)O)c1ccc2c(cnn2CCCNc2ccccn2)c1`: the IC50 was over 1000 nM.

In the case of `O=C(N[C@@H](CNC(=O)c1ccc2c(cnn2CCCNc2ncc[nH]2)c1)C(=O)O)OCc1ccccc1`, inhibition was half-maximal at 74 nM (IC50).

Regarding `O=C(NC[C@H](NS(=O)(=O)c1ccccc1)C(=O)O)c1ccc2c(cnn2CCCNc2ncc[nH]2)c1`, the IC50 was 44 nM. This IC50 is about 1.7-fold lower than that of the compound before.

In turn, `Cc1cc(-c2ccccc2)cc(C)c1S(=O)(=O)N[C@@H](CNC(=O)c1ccc2c(cnn2CCCNc2ncc[nH]2)c1)C(=O)O` had an IC50 of 4.9 nM.

`CC(C)CCC(=O)N[C@@H](CNC(=O)c1ccc2c(cnn2CCCNc2ccccn2)c1)C(=O)O` returned an IC50 of over 1000 nM.

Consider `O=C(NC[C@H](NS(=O)(=O)c1ccccc1)C(=O)O)c1ccc2c(cnn2CCCNc2ccccn2)c1`, for which the IC50 stood at 120 nM. This counts as sub-micromolar.

`CC(C)COC(=O)N[C@@H](CNC(=O)c1ccc2c(cnn2CCCNc2ccccn2)c1)C(=O)O`: inhibition was half-maximal at 240 nM (IC50).

As to `O=C(NC[C@H](NS(=O)(=O)Nc1ccccc1)C(=O)O)c1ccc2c(cnn2CCCNc2ccccn2)c1`, the midpoint of inhibition, the IC50, lay at 170 nM.

As to `O=C(NC[C@H](NS(=O)(=O)c1ccc(-c2ccccc2)cc1)C(=O)O)c1ccc2c(cnn2CCCNc2ncc[nH]2)c1`, half-maximal inhibition (IC50) required 35 nM.

For `Cc1cc(C)c(S(=O)(=O)N[C@@H](CNC(=O)c2ccc3c(cnn3CCCNc3ncc[nH]3)c2)C(=O)O)c(C)c1`, the IC50 is 2.3 nM.

In turn, `O=C(Nc1ccccc1)N[C@@H](CNC(=O)c1ccc2c(cnn2CCCNc2ccccn2)c1)C(=O)O` showed an IC50 of over 1000 nM.

Take `O=C(NC[C@H](NS(=O)(=O)NCc1ccccc1)C(=O)O)c1ccc2c(cnn2CCCNc2ccccn2)c1`: the IC50 was 600 nM. In other words, the sub-micromolar range.

`O=C(O)CCNC(=O)c1ccc2c(cnn2CCCNc2ncc[nH]2)c1` had an IC50 of over 1000 nM.

In turn, `O=C(O)C[C@H](NC(=O)c1ccc2c(cnn2CCCNc2ccccn2)c1)C(=O)NCCc1ccccc1` showed an IC50 of over 1000 nM.

For the compound `Cc1cc(C)c(S(=O)(=O)N[C@@H](CNC(=O)c2ccc3c(cnn3CCC(=O)Nc3ncc[nH]3)c2)C(=O)O)c(C)c1`, 56 nM corresponded to half-maximal inhibition (IC50).

Regarding `O=C(NC[C@H](NS(=O)(=O)c1cccc2ccccc12)C(=O)O)c1ccc2c(cnn2CCCNc2ncc[nH]2)c1`, the IC50 was 13 nM.

`Cc1cccc(C)c1S(=O)(=O)N[C@@H](CNC(=O)c1ccc2c(cnn2CCCNc2ncc[nH]2)c1)C(=O)O` came in with an IC50 of 10 nM.

The compound `CC(=O)Nc1ccc(S(=O)(=O)N[C@@H](CNC(=O)c2ccc3c(cnn3CCCNc3ncc[nH]3)c2)C(=O)O)cc1` showed an IC50 of 150 nM.

`Cc1cc(C)c(S(=O)(=O)NCCNC(=O)c2ccc3c(cnn3CCCNc3ncc[nH]3)c2)c(C)c1` had a concentration for half-maximal inhibition (IC50) of over 1000 nM.

For the compound `O=C(NC[C@H](NS(=O)(=O)c1ccc(C(F)(F)F)cc1)C(=O)O)c1ccc2c(cnn2CCCNc2ncc[nH]2)c1`, half-maximal inhibition (IC50) required 52 nM.

`COc1ccc(S(=O)(=O)N[C@@H](CNC(=O)c2ccc3c(cnn3CCCNc3ncc[nH]3)c2)C(=O)O)cc1`: 26 nM corresponded to half-maximal inhibition (IC50).

For `O=C(O)CCNC(=O)c1ccc2c(cnn2CCCNc2ccccn2)c1`, the IC50 is over 1000 nM.

`Cc1cc(C)c(NC(=O)[C@H](CC(=O)O)NC(=O)c2ccc3c(cnn3CCCNc3ccccn3)c2)c(C)c1` returned an IC50 of over 1000 nM.

Regarding `O=C(NC[C@H](NS(=O)(=O)c1c(Cl)cccc1Cl)C(=O)O)c1ccc2c(cnn2CCCNc2ncc[nH]2)c1`, the IC50 was found to be 8.5 nM.

`O=C(NCc1ccccc1)N[C@@H](CNC(=O)c1ccc2c(cnn2CCCNc2ccccn2)c1)C(=O)O` gave an IC50 of over 1000 nM.

Regarding `O=C(NC[C@H](NS(=O)(=O)c1ccc2ccccc2c1)C(=O)O)c1ccc2c(cnn2CCCNc2ncc[nH]2)c1`, inhibition was half-maximal at 4.7 nM (IC50).

`Cc1cc(C)c(NS(=O)(=O)N[C@@H](CNC(=O)c2ccc3c(cnn3CCCNc3ccccn3)c2)C(=O)O)c(C)c1` had a half-maximal inhibitory concentration (IC50) of 360 nM.

In turn, `Cc1ccc(S(=O)(=O)N[C@@H](CNC(=O)c2ccc3c(cnn3CCCNc3ncc[nH]3)c2)C(=O)O)cc1` displayed an IC50 of 16 nM. Compared with the last compound, the IC50 is about 22-fold lower.

For the compound `Cc1cc(C)c(S(=O)(=O)N[C@@H](CNC(=O)c2ccc3c(cnn3CCCNc3cc[nH]n3)c2)C(=O)O)c(C)c1`, the IC50 is over 1000 nM.

In a further test the target is T1, Integrin alpha-V/beta-3. In words: Inhibition of adhesion of integrin beta-3-transfected HEK293 cells to fibrinogen. In kind it is functional, cell-based. In a few lines:
as §1
Regarding `Cc1cc(C)c(S(=O)(=O)N[C@@H](CNC(=O)c2ccc3c(cnn3CCCNC3=NCCN3)c2)C(=O)O)c(C)c1`, the IC50 was found to be 70 nM.

`Cc1cc(C)c(S(=O)(=O)N[C@@H](CNC(=O)c2ccc3c(cnn3CCCNC3=NCCCN3)c2)C(=O)O)c(C)c1` gave a concentration for half-maximal inhibition (IC50) of 28 nM. Against the preceding compound, the IC50 is about 2.5-fold lower.

Another test has as its target T1, Integrin alpha-V/beta-3. In words: Inhibitory activity against beta-3-transfected 293 cells using alphaV-beta3 antagonism assay. In kind it is functional, cell-based, HEK293. In a few lines: as §1
As for `O=C(N[C@@H](CNC(=O)c1cccc2c1cnn2CCCNC1=NCCN1)C(=O)O)OCc1ccccc1`, the IC50 is over 1000 nM.

Turning to `O=C(N[C@H](CNC(=O)c1ccc2cnn(CCCNC3=NCCN3)c2c1)C(=O)O)OCc1ccccc1`, the IC50 was over 1000 nM.

Compound `O=C(N[C@@H](CNC(=O)c1ccc2c(cnn2CCCNC2=NCCN2)c1)C(=O)O)OCc1ccccc1` registered an IC50 of 460 nM. This counts as sub-micromolar.

The compound `O=C(N[C@@H](CNC(=O)c1ccc2c(cnn2CCCCNC2=NCCN2)c1)C(=O)O)OCc1ccccc1` showed an IC50 of over 1000 nM.

`O=C(N[C@H](CNC(=O)c1ccc2cn(CCCNC3=NCCN3)nc2c1)C(=O)O)OCc1ccccc1` had an IC50 of over 1000 nM.

For the compound `O=C(N[C@@H](CNC(=O)c1ccc2c(cnn2CCNC2=NCCN2)c1)C(=O)O)OCc1ccccc1`, the IC50 was over 1000 nM.

`Cc1cc(C)c(S(=O)(=O)N[C@@H](CNC(=O)c2cccc3c2cnn3CCCNc2ncc[nH]2)C(=O)O)c(C)c1` displayed a half-maximal inhibitory concentration (IC50) of 25 nM.

`O=C(N[C@@H](CNC(=O)c1ccc2nn(CCCNC3=NCCN3)cc2c1)C(=O)O)OCc1ccccc1` had an IC50 of over 1000 nM.

The record behind these values is ChEMBL document CHEMBL1133174, “Disubstituted indazoles as potent antagonists of the integrin alpha(v)beta(3)” (J Med Chem, 2000).
